For one compound, Activity results are on record in ChEMBL document CHEMBL4382267, “Fusaristatin C, a Cyclic Lipodepsipeptide from Pithomyces sp. RKDO 1698” (J Nat Prod, 2018).

Active and inactive are the calls of the source. The rule behind the calls is not given here.

Series [1] has as its system Candida albicans. Kind of series: Antimicrobial activity against Candida albicans ATCC 14035 at 265 uM after 22 hrs by microbroth dilution method. The format is functional, organism-based. In a few lines: (§1)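 Microbroth dilution assay. The top concentration tested was 128 μg/mL, equal to 265 μM.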
For series [2], the system named is Proteus vulgaris. Description: Antimicrobial activity against Proteus vulgaris ATCC 12454 at 265 uM after 22 hrs by microbroth dilution method. The series is classed as functional, organism-based. The essentials:
as §1

Series [3] relates to Staphylococcus warneri. Kind of series: Antimicrobial activity against Staphylococcus warneri ATCC 17917 at 265 uM after 22 hrs by microbroth dilution method. The format is functional, organism-based. In a few lines: as §1
The subject of series [4] is Pseudomonas aeruginosa. Kind of series: Antimicrobial activity against Pseudomonas aeruginosa ATCC 14210 at 265 uM after 22 hrs by microbroth dilution method. The series is classed as functional, organism-based. In a few lines:
as §1

Series [5] deals with MCF7. Kind of series: Cytotoxicity against human MCF7 cells measured after 24 hrs by alamar blue assay. The format is functional, cell-based.
Series [6] deals with Vero. Description: Cytotoxicity against African green monkey Vero cells measured after 24 hrs by alamar blue assay. The format is cell-based. As to conditions: chlorocebus sabaeus.
Series [7] deals with HCT-116. Description: Cytotoxicity against human HCT116 cells measured after 24 hrs by alamar blue assay. The series is classed as functional, cell-based.
The species named for series [8] is Homo sapiens. Kind of series: Cytotoxicity against human HTB-26 cells measured after 24 hrs by alamar blue assay. The series is classed as functional, cell-based.
The test system of series [9] is Mycobacterium tuberculosis. Description: Antimicrobial activity against Mycobacterium tuberculosis ATCC 25177 at 265 uM after 4 days by microplate alamar blue assay. The format is functional, organism-based. Particulars: H37Ra.
For series [10], the system named is Staphylococcus aureus. Kind of series: Antimicrobial activity against methicillin resistant Staphylococcus aureus ATCC 33591 at 265 uM after 22 hrs by microbroth dilution method. The format is functional, organism-based. In a few lines: (§2)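 Microbroth dilution susceptibility test; compound tested up to a highest concentration of 128 μg/mL (265 μM).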
Series [11] relates to Enterococcus faecium. Kind of series: Antimicrobial activity against vancomycin-resistant Enterococcus faecium EF379 at 265 uM after 22 hrs by microbroth dilution method. The format is functional, organism-based. The essentials: as §2
Series [12] is described as follows: Cytotoxicity against HEKa cells measured after 24 hrs by alamar blue assay. The series is classed as cell-based. As to conditions: human.
Series [13] deals with BJ. Description: Cytotoxicity against human BJ cells measured after 24 hrs by alamar blue assay. The series is classed as cell-based.

As for `C=C1NC(=O)[C@H](C)[C@H](CCCCCCCC(C)CCC)OC(=O)[C@H](CO)NC(=O)CCNC1=O` (stereo partly drawn), the outcome in series [1], in [2], in series [3], in series [4], in [5] and in series [7] was inactive. The result in series [8], in series [9], in series [10] and in series [11] was inactive. In addition, the Activity result in series [6], in [12] and in [13] was “Non-Toxic” in each case.
